Experiments:
[1] = target: T1, Alpha-1B adrenergic receptor (Rattus norvegicus) (UniProt P15823); test: Antagonism of Alpha-1B adrenergic receptor subtype (-)-phenylephrine-induced contraction of rat spleen; type: functional, tissue-based
T1 sequence (whole entry): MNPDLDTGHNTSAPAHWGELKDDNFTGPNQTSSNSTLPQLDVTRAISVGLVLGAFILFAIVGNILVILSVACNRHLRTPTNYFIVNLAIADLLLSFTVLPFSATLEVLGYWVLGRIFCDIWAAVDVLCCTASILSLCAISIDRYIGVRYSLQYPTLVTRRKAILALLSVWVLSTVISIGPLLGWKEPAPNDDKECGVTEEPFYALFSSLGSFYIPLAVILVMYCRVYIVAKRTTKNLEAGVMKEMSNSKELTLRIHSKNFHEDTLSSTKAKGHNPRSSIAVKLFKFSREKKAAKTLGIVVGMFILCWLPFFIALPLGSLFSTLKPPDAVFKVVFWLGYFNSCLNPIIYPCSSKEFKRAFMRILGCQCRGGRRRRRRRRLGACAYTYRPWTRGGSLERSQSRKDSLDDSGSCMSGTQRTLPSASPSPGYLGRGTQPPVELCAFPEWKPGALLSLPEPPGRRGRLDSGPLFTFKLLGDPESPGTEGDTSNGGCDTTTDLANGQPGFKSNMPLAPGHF
In short: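 Rat spleen, isometric cumulative (–)-phenylephrine curves at 30-min intervals; first discarded, second taken as control. Antagonist was equilibrated 30 min before the next curve.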

[2] = target: T2, Alpha-1A adrenergic receptor (Homo sapiens, UniProt P35348); test: Displacement of [3H]prazosin from human cloned Alpha-1A adrenergic receptor
T2 sequence (P35348 whole entry): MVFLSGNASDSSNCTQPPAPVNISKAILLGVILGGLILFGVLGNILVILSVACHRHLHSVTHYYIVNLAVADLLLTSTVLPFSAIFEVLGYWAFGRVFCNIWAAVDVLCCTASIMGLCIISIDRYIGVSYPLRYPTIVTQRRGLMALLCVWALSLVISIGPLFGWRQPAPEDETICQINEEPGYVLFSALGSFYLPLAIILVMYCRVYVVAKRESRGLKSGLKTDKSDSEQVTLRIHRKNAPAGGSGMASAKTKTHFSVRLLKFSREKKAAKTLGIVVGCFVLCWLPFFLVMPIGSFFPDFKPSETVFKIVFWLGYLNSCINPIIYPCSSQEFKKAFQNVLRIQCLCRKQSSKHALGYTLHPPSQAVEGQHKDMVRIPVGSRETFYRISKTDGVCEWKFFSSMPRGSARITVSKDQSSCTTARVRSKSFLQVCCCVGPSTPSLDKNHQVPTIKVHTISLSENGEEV
In short: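 CHO cells stably transfected with each human α1 subtype; 30 μg membrane protein in 50 mM Tris-HCl pH 7.4 with 0.1–0.4 nM [3H]prazosin, 30 min at 25 °C. Competitors 1 pM–10 μM. Nonspecific binding defined with 10 μM phentolamine. Filtration, scintillation counting. Ki by Cheng–Prusoff; 2–3 experiments in triplicate.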

[3] = target: T3, Alpha-1D adrenergic receptor (Rattus norvegicus) (UniProt P23944); test: Alpha-1D adrenergic receptor subtype blocking activity (antagonism) against (-)-noradrenaline-induced contraction of rat thoracic aorta.; type: functional, tissue-based
T3 sequence (whole entry): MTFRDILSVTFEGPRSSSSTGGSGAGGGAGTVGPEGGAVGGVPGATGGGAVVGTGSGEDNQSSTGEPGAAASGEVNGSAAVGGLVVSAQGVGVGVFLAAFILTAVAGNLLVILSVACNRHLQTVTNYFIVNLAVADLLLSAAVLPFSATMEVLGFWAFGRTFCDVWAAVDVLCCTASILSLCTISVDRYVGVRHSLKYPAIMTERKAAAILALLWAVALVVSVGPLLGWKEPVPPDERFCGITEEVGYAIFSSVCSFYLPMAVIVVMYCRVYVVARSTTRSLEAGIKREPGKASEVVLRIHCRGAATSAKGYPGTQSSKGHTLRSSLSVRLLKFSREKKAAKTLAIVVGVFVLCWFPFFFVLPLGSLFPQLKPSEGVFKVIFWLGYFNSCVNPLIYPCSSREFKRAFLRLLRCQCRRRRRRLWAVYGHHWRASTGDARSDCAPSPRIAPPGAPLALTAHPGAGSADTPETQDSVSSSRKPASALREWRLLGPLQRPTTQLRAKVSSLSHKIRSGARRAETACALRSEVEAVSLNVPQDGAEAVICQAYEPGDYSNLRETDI
In short: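 Helicoidal strips of rat thoracic aorta under 1 g tension, bath with 0.01 μM desipramine and 1 μM (±)-propranolol, equilibrated ≥1 h. Cumulative (–)-noradrenaline curves at 30-min intervals: first two discarded, third as control, fourth after 30-min antagonist exposure. pKb by Arunlakshana–Schild from EC50 dose ratios at 2–3 antagonist concentrations, each tested four times.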

[4] = target: T4, 5-hydroxytryptamine receptor 1A (Homo sapiens, UniProt P08908); test: Displacement of [3H]8-hydroxy-2-(di-n-propylamino)tetralin from human 5-hydroxytryptamine 1A receptor
T4 sequence (P08908 whole entry): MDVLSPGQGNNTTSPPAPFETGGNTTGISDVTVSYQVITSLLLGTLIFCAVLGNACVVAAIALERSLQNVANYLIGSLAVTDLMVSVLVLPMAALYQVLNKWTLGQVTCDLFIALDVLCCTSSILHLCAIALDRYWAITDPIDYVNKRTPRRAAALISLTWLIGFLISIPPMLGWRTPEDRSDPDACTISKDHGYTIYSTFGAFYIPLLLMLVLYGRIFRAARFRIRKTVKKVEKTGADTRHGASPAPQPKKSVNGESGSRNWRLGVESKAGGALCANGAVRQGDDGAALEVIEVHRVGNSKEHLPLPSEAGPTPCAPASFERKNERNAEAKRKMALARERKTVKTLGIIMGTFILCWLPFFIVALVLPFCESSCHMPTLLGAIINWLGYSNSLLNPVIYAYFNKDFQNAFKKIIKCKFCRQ
In short: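 Membranes of HeLa cells stably transfected with human 5-HT1A (genomic clone G-21), in 50 mM Tris-HCl pH 7.4, 2.5 mM MgCl2, 10 μM pargiline. […] Nonspecific binding defined with 10 μM 5-HT. Filtration, scintillation counting. Ki by Cheng–Prusoff; 2–3 experiments in triplicate.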

[5] = target: T5, Alpha-1A adrenergic receptor (Rattus norvegicus) (UniProt P43140); test: Antagonist activity against Alpha-1A adrenergic receptor (-)-noradrenaline-induced contraction of rat prostatic vas deferens; type: functional, tissue-based
T5 sequence (whole entry): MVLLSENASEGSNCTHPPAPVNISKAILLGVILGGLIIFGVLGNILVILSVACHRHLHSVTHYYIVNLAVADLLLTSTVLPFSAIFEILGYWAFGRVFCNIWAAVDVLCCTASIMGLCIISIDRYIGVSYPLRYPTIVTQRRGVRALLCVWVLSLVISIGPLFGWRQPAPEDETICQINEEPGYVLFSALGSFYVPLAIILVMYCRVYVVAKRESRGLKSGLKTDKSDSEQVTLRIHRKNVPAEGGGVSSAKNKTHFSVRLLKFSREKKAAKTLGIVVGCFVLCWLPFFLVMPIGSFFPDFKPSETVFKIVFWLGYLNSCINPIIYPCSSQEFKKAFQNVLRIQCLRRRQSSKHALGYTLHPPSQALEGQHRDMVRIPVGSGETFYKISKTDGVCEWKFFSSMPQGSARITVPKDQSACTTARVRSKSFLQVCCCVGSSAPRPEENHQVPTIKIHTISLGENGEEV
In short: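 Isolated rat prostatic vas deferens with 0.01 μM desipramine in the bath. Isotonic cumulative (–)-noradrenaline curves were run at 30-min intervals: first discarded, second as control, then antagonist equilibrated 30 min before a new curve. pKb by Arunlakshana–Schild from dose ratios of EC50, at 2–3 antagonist concentrations, each tested four times.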

[6] = target: Serotonin 2 (5-HT2) receptor (Rattus norvegicus, UniProt P30994+P08909+P14842); test: Displacement of [3H]ketanserin from rat brain 5-hydroxytryptamine 2 receptor
In short: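 Rat cerebral cortex membranes (male Sprague–Dawley) in Tris-HCl pH 7.4 with 10 μM pargiline and 0.1% ascorbic acid were incubated 20 min at 37 °C with 0.7–1.3 nM [3H]ketanserin (5-HT2A). Nonspecific binding was defined by 2 μM ketanserin. Bound label was counted after filtration, and Ki was derived by Cheng–Prusoff.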

Row | SMILES | pKb [1] | pKb [3] | Ki [4] [nM] | pKb [5] | Ki [2] [nM] | Log Ki [6]
1 | COc1cccc(OC)c1OCCNCC1COc2ccccc2O1 (stereo not drawn) | 8.21 | 8.6 | 2.09 | 9.36 | 0.427 | -6
2 | COc1cccc(OC)c1O[C@@H]1CCC(NCC2COc3ccccc3O2)C1O (stereo in doubt; 8) [listing 1 of 2 here] |  |  | 33.9 |  |  | 
3 | COc1cccc(OC)c1O[C@@H]1CCC(NCC2COc3ccccc3O2)C1O (stereo in doubt; 7) [listing 1 of 2 here] | 6.27 | 7.32 |  | 5.89 |  | 
4 | COc1cccc(OC)c1O[C@@H]1CCC(NCC2COc3ccccc3O2)C1O (stereo in doubt; 7) [listing 2 of 2 here] |  |  | 50.1 |  |  | 

Now from value to compound, other results behind:

Row | pKb [1] | pKb [3] | Ki [4] [nM] | pKb [5] | SMILES | Ki [2] [nM] | Log Ki [6]
5 | 6.47 | 7.85 |  | 5.7 | OC1C(NCC2COc3ccccc3O2)CC[C@H]1Oc1ccccc1 (stereo in doubt; 4) |  | 
6 |  |  | 26.9 |  | COc1ccccc1O[C@@H]1CCC(NCC2COc3ccccc3O2)C1O (stereo in doubt; 6) [listing 1 of 2 here] |  | 
7 | 6.8 | 7.3 |  | 6.56 | COc1ccccc1O[C@@H]1CCC(NCC2COc3ccccc3O2)C1O (stereo in doubt; 6) [listing 2 of 2 here] |  | 
8 | 6.24 | 7.15 |  | 5.68 | COc1ccccc1O[C@@H]1CCC(NCC2COc3ccccc3O2)C1O (stereo in doubt; 5) [listing 1 of 2 here] |  | 
9 | 6.17 | 6.94 |  | 5.79 | COc1cccc(OC)c1O[C@@H]1CCC(NCC2COc3ccccc3O2)C1O (stereo in doubt; 8) [listing 2 of 2 here] |  | 
10 | 6.45 | 7.66 |  | 5.48 | OC1C(NCC2COc3ccccc3O2)CC[C@H]1Oc1ccccc1 (stereo in doubt; 3) |  | 
11 |  |  | 24.5 |  | COc1ccccc1O[C@@H]1CCC(NCC2COc3ccccc3O2)C1O (stereo in doubt; 5) [listing 2 of 2 here] |  | 

— ChEMBL document CHEMBL1132183 (J Med Chem, 1999)
